In ChEMBL document CHEMBL1153560, “In vitro activities of doripenem and six comparator drugs against 423 aerobic and anaerobic bacterial isolates from infected diabetic foot wounds” (2008):
Converted amounts (≈) assume the structure as drawn.

Assays:
Assay type in all cases: functional
Phocaeicola vulgatus = assay: Antibacterial activity against Bacteroides vulgatus isolated from patient with diabetic foot infection after 44 to 48 hrs by agar dilution method
In short: (§1)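 CLSI M11-A7 agar dilution: serial twofold drug dilutions made on the test day and added to molten agar. Spots of 10^5 CFU were applied by replicator, with drug-free control plates inoculated before and after each set. Incubation was 44 to 48 h at 37°C in an anaerobic chamber. MIC was the lowest concentration giving no growth or a marked change in growth versus controls.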

Bacteroides fragilis = assay: Antibacterial activity against Bacteroides fragilis isolated from patient with diabetic foot infection after 44 to 48 hrs by agar dilution method; in short: as §1
Bacteroides caccae [1] = assay: Antibacterial activity against Bacteroides caccae isolated from patient with diabetic foot infection after 44 to 48 hrs by agar dilution method; in short: as §1
Parabacteroides merdae [2] = assay: Antibacterial activity against Parabacteroides merdae isolated from patient with diabetic foot infection after 44 to 48 hrs by agar dilution method; in short: as §1
Porphyromonas somerae = assay: Antibacterial activity against Porphyromonas somerae isolated from patient with diabetic foot infection assessed as percent resistant isolates after 44 to 48 hrs by agar dilution method
In short: (§2)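 Agar dilution per CLSI M11-A7. Twofold drug dilutions made on the test day and added to molten agar. Replicator-applied inoculum of 10^5 CFU/spot. Drug-free control plates inoculated before and after each drug set. Incubation at 37°C for 44 to 48 h, anaerobic chamber. MIC taken as the lowest concentration giving no growth or a marked change in growth versus controls.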

Cutibacterium acnes [3] = assay: Antibacterial activity against Propionibacterium acnes isolated from patient with diabetic foot infection assessed as percent resistant isolates after 44 to 48 hrs by agar dilution method; in short: as §2
[4] = test system: Clostridium malenominatum; assay: Antibacterial activity against Clostridium malenominatum isolated from patient with diabetic foot infection after 44 to 48 hrs by agar dilution method; in short: as §1
Bacteroides caccae [5] = assay: Antibacterial activity against Bacteroides caccae isolated from patient with diabetic foot infection assessed as percent resistant isolates after 44 to 48 hrs by agar dilution method; in short: as §2
[6] = test system: Clostridium malenominatum; assay: Antibacterial activity against Clostridium malenominatum isolated from patient with diabetic foot infection assessed as percent resistant isolates after 44 to 48 hrs by agar dilution method; in short: as §2
[Clostridium] innocuum [7] = Antibacterial activity against Clostridium innocuum isolated from patient with diabetic foot infection after 44 to 48 hrs by agar dilution method; in short: as §1
Anaerococcus tetradius [8] = assay: Antibacterial activity against Anaerococcus tetradius isolated from patient with diabetic foot infection after 44 to 48 hrs by agar dilution method; in short: as §1
Parabacteroides merdae [9] = assay: Antibacterial activity against Parabacteroides merdae isolated from patient with diabetic foot infection assessed as percent resistant isolates after 44 to 48 hrs by agar dilution method; in short: as §2
Anaerococcus vaginalis [10] = assay: Antibacterial activity against Anaerococcus vaginalis isolated from patient with diabetic foot infection after 44 to 48 hrs by agar dilution method; in short: as §1
Bacteroides uniformis = assay: Antibacterial activity against Bacteroides uniformis isolated from patient with diabetic foot infection after 44 to 48 hrs by agar dilution method; in short: as §1
Cutibacterium acnes [11] = assay: Antibacterial activity against Propionibacterium acnes isolated from patient with diabetic foot infection after 44 to 48 hrs by agar dilution method; in short: as §1
[Clostridium] innocuum [12] = Antibacterial activity against Clostridium innocuum isolated from patient with diabetic foot infection assessed as percent resistant isolates after 44 to 48 hrs by agar dilution method; in short: as §2
[13] = test system: Enterocloster clostridioformis; assay: Antibacterial activity against Clostridium clostridioforme isolated from patient with diabetic foot infection after 44 to 48 hrs by agar dilution method; in short: as §1
Finegoldia magna [14] = assay: Antibacterial activity against Finegoldia magna isolated from patient with diabetic foot infection after 44 to 48 hrs by agar dilution method; in short: as §1
Bacteroides ovatus [15] = assay: Antibacterial activity against Bacteroides ovatus isolated from patient with diabetic foot infection assessed as percent resistant isolates after 44 to 48 hrs by agar dilution method; in short: as §2
[16] = test system: Porphyromonas asaccharolytica; assay: Antibacterial activity against Porphyromonas asaccharolyticus isolated from patient with diabetic foot infection after 44 to 48 hrs by agar dilution method; in short: as §1
Prevotella bivia [17] = assay: Antibacterial activity against Prevotella bivia isolated from patient with diabetic foot infection after 44 to 48 hrs by agar dilution method; in short: as §1
[18] = test system: Enterocloster clostridioformis; assay: Antibacterial activity against Clostridium clostridioforme isolated from patient with diabetic foot infection assessed as percent resistant isolates after 44 to 48 hrs by agar dilution method; in short: as §2
Prevotella bivia [19] = assay: Antibacterial activity against Prevotella bivia isolated from patient with diabetic foot infection assessed as percent resistant isolates after 44 to 48 hrs by agar dilution method; in short: as §2
Anaerococcus tetradius [20] = assay: Antibacterial activity against Anaerococcus tetradius isolated from patient with diabetic foot infection assessed as percent resistant isolates after 44 to 48 hrs by agar dilution method; in short: as §2
Bacteroides ovatus [21] = assay: Antibacterial activity against Bacteroides ovatus isolated from patient with diabetic foot infection after 44 to 48 hrs by agar dilution method; in short: as §1
Parvimonas micra = assay: Antibacterial activity against Peptostreptococcus micros isolated from patient with diabetic foot infection assessed as percent resistant isolates after 44 to 48 hrs by agar dilution method; in short: as §2
[22] = test system: Anaerocolumna aminovalerica; assay: Antibacterial activity against Clostridium aminovalericum isolated from patient with diabetic foot infection after 44 to 48 hrs by agar dilution method; in short: as §1
[23] = test system: Peptoniphilus asaccharolyticus; assay: Antibacterial activity against Peptoniphilus asaccharolyticus isolated from patient with diabetic foot infection after 44 to 48 hrs by agar dilution method; in short: as §1
Bacteroides stercoris = assay: Antibacterial activity against Bacteroides stercoris isolated from patient with diabetic foot infection assessed as percent resistant isolates after 44 to 48 hrs by agar dilution method; in short: as §2
Clostridium perfringens = assay: Antibacterial activity against Clostridium perfringens isolated from patient with diabetic foot infection after 44 to 48 hrs by agar dilution method; in short: as §2
[24] = test system: Bacteroides thetaiotaomicron; assay: Antibacterial activity against Bacteroides thetaiotaomicron isolated from patient with diabetic foot infection assessed as percent resistant isolates after 44 to 48 hrs by agar dilution method; in short: as §2
Anaerococcus vaginalis [25] = assay: Antibacterial activity against Anaerococcus vaginalis isolated from patient with diabetic foot infection assessed as percent resistant isolates after 44 to 48 hrs by agar dilution method; in short: as §2
[26] = test system: Parabacteroides distasonis; assay: Antibacterial activity against Parabacteroides distasonis isolated from patient with diabetic foot infection assessed as percent resistant isolates after 44 to 48 hrs by agar dilution method; in short: as §2
Anaerococcus prevotii [27] = assay: Antibacterial activity against Anaerococcus prevotii isolated from patient with diabetic foot infection assessed as percent resistant isolates after 44 to 48 hrs by agar dilution method; in short: as §2
Anaerococcus prevotii [28] = assay: Antibacterial activity against Anaerococcus prevotii isolated from patient with diabetic foot infection after 44 to 48 hrs by agar dilution method; in short: as §1
Finegoldia magna [29] = assay: Antibacterial activity against Finegoldia magna isolated from patient with diabetic foot infection assessed as percent resistant isolates after 44 to 48 hrs by agar dilution method; in short: as §2
[30] = test system: Peptoniphilus asaccharolyticus; assay: Antibacterial activity against Peptoniphilus asaccharolyticus isolated from patient with diabetic foot infection assessed as percent resistant isolates after 44 to 48 hrs by agar dilution method; in short: as §2

C[C@@H](O)[C@H]1C(=O)N2C(C(=O)O)=C(S[C@@H]3CN[C@H](C(=O)N(C)C)C3)[C@H](C)[C@H]12 [MEROPENEM]
MIC50 (Phocaeicola vulgatus): 0.25 µg/mL (≈ 0.652 µM)
MIC90 (Phocaeicola vulgatus): 1 µg/mL (≈ 2.61 µM)
MIC50 (Bacteroides fragilis): 0.125 µg/mL (≈ 0.326 µM)
MIC90 (Bacteroides fragilis): 0.25 µg/mL (≈ 0.652 µM)
MIC50 (Bacteroides caccae [1]): 0.25 µg/mL (≈ 0.652 µM)
MIC90 (Bacteroides caccae [1]): 1 µg/mL (≈ 2.61 µM)
MIC50 (Parabacteroides merdae [2]): 0.25 µg/mL (≈ 0.652 µM)
MIC90 (Parabacteroides merdae [2]): 1 µg/mL (≈ 2.61 µM)
Activity (Porphyromonas somerae): 0%
Activity (Cutibacterium acnes [3]): 0%
MIC50 [4]: 0.06 µg/mL (≈ 0.156 µM)
MIC90 [4]: 1 µg/mL (≈ 2.61 µM)
Activity (Bacteroides caccae [5]): 0%
Activity [6]: 0%
MIC50 ([Clostridium] innocuum [7]): 0.06 µg/mL (≈ 0.156 µM)
MIC90 ([Clostridium] innocuum [7]): 1 µg/mL (≈ 2.61 µM)
MIC50 (Anaerococcus tetradius [8]): 0.03 µg/mL (≈ 0.0782 µM)
MIC90 (Anaerococcus tetradius [8]): 0.125 µg/mL (≈ 0.326 µM)
Activity (Parabacteroides merdae [9]): 0%
MIC50 (Anaerococcus vaginalis [10]): 0.03 µg/mL (≈ 0.0782 µM)
MIC90 (Anaerococcus vaginalis [10]): 0.125 µg/mL (≈ 0.326 µM)
MIC50 (Bacteroides uniformis): 0.25 µg/mL (≈ 0.652 µM)
MIC90 (Bacteroides uniformis): 1 µg/mL (≈ 2.61 µM)
MIC50 (Cutibacterium acnes [11]): 0.125 µg/mL (≈ 0.326 µM)
MIC90 (Cutibacterium acnes [11]): 0.25 µg/mL (≈ 0.652 µM)
Activity ([Clostridium] innocuum [12]): 0%
MIC50 [13]: 0.06 µg/mL (≈ 0.156 µM)
MIC90 [13]: 1 µg/mL (≈ 2.61 µM)
MIC50 (Finegoldia magna [14]): 0.06 µg/mL (≈ 0.156 µM)
MIC90 (Finegoldia magna [14]): 0.125 µg/mL (≈ 0.326 µM)
Activity (Bacteroides ovatus [15]): 0%
MIC50 [16]: ≤ 0.015 µg/mL
MIC90 [16]: ≤ 0.015 µg/mL
MIC50 (Prevotella bivia [17]): 0.06 µg/mL (≈ 0.156 µM)
MIC90 (Prevotella bivia [17]): 0.125 µg/mL (≈ 0.326 µM)
Activity [18]: 0%
Activity (Prevotella bivia [19]): 0%
Activity (Anaerococcus tetradius [20]): 0%
MIC50 (Bacteroides ovatus [21]): 0.25 µg/mL (≈ 0.652 µM)
MIC90 (Bacteroides ovatus [21]): 1 µg/mL (≈ 2.61 µM)
Activity (Parvimonas micra): 0%
MIC50 [22]: 0.06 µg/mL (≈ 0.156 µM)
MIC90 [22]: 1 µg/mL (≈ 2.61 µM)
MIC50 [23]: ≤ 0.015 µg/mL
MIC90 [23]: 0.125 µg/mL (≈ 0.326 µM)
Activity (Bacteroides stercoris): 0%
MIC50 (Clostridium perfringens): ≤ 0.015 µg/mL
MIC90 (Clostridium perfringens): ≤ 0.015 µg/mL
Activity [24]: 0%
Activity (Anaerococcus vaginalis [25]): 0%
Activity [26]: 0%
Activity (Anaerococcus prevotii [27]): 0%
MIC50 (Anaerococcus prevotii [28]): 0.03 µg/mL (≈ 0.0782 µM)
MIC90 (Anaerococcus prevotii [28]): 0.125 µg/mL (≈ 0.326 µM)
Activity (Finegoldia magna [29]): 0%
Activity [30]: 0%

Cc1ncc([N+](=O)[O-])n1CCO [METRONIDAZOLE]
MIC50 (Phocaeicola vulgatus): 0.5 µg/mL (≈ 2.92 µM)
MIC90 (Phocaeicola vulgatus): 1 µg/mL (≈ 5.84 µM)
MIC50 (Bacteroides fragilis): 0.5 µg/mL (≈ 2.92 µM)
MIC90 (Bacteroides fragilis): 1 µg/mL (≈ 5.84 µM)
MIC50 (Bacteroides caccae [1]): 0.5 µg/mL (≈ 2.92 µM)
MIC90 (Bacteroides caccae [1]): 1 µg/mL (≈ 5.84 µM)
MIC50 (Parabacteroides merdae [2]): 0.5 µg/mL (≈ 2.92 µM)
MIC90 (Parabacteroides merdae [2]): 1 µg/mL (≈ 5.84 µM)
Activity (Porphyromonas somerae): 0%
Activity (Cutibacterium acnes [3]): 100%
MIC50 [4]: 0.125 µg/mL (≈ 0.73 µM)
MIC90 [4]: 0.25 µg/mL (≈ 1.46 µM)
Activity (Bacteroides caccae [5]): 0%
Activity [6]: 0%
MIC50 ([Clostridium] innocuum [7]): 0.125 µg/mL (≈ 0.73 µM)
MIC90 ([Clostridium] innocuum [7]): 0.25 µg/mL (≈ 1.46 µM)
MIC50 (Anaerococcus tetradius [8]): 0.5 µg/mL (≈ 2.92 µM)
MIC90 (Anaerococcus tetradius [8]): 1 µg/mL (≈ 5.84 µM)
Activity (Parabacteroides merdae [9]): 0%
MIC50 (Anaerococcus vaginalis [10]): 0.5 µg/mL (≈ 2.92 µM)
MIC50 (Bacteroides uniformis): 0.5 µg/mL (≈ 2.92 µM)
MIC90 (Bacteroides uniformis): 1 µg/mL (≈ 5.84 µM)
MIC50 (Cutibacterium acnes [11]): > 32 µg/mL
MIC90 (Cutibacterium acnes [11]): > 32 µg/mL
Activity ([Clostridium] innocuum [12]): 0%
MIC50 [13]: 0.125 µg/mL (≈ 0.73 µM)
MIC90 [13]: 0.25 µg/mL (≈ 1.46 µM)
MIC50 (Finegoldia magna [14]): 0.5 µg/mL (≈ 2.92 µM)
MIC90 (Finegoldia magna [14]): 1 µg/mL (≈ 5.84 µM)
Activity (Bacteroides ovatus [15]): 0%
MIC50 [16]: 0.05 µg/mL (≈ 0.292 µM)
MIC90 [16]: 0.25 µg/mL (≈ 1.46 µM)
MIC50 (Prevotella bivia [17]): 4 µg/mL (≈ 23.4 µM)
MIC90 (Prevotella bivia [17]): 4 µg/mL (≈ 23.4 µM)
Activity [18]: 0%
Activity (Prevotella bivia [19]): 0%
Activity (Anaerococcus tetradius [20]): 0%
MIC50 (Bacteroides ovatus [21]): 0.5 µg/mL (≈ 2.92 µM)
MIC90 (Bacteroides ovatus [21]): 1 µg/mL (≈ 5.84 µM)
Activity (Parvimonas micra): 0%
MIC50 [22]: 0.125 µg/mL (≈ 0.73 µM)
MIC90 [22]: 0.25 µg/mL (≈ 1.46 µM)
MIC50 [23]: 0.5 µg/mL (≈ 2.92 µM)
MIC90 [23]: 2 µg/mL (≈ 11.7 µM)
Activity (Bacteroides stercoris): 0%
MIC50 (Clostridium perfringens): 1 µg/mL (≈ 5.84 µM)
MIC90 (Clostridium perfringens): 1 µg/mL (≈ 5.84 µM)
Activity [24]: 0%
Activity (Anaerococcus vaginalis [25]): 0%
Activity [26]: 0%
Activity (Anaerococcus prevotii [27]): 0%
MIC50 (Anaerococcus prevotii [28]): 0.5 µg/mL (≈ 2.92 µM)
MIC90 (Anaerococcus prevotii [28]): 1 µg/mL (≈ 5.84 µM)
Activity (Finegoldia magna [29]): 0%
Activity [30]: 0%
